Results taken from ChEMBL document CHEMBL3421565, “β-D-2'-C-Methyl-2,6-diaminopurine Ribonucleoside Phosphoramidates are Potent and Selective Inhibitors of Hepatitis C Virus (HCV) and Are Bioconverted Intracellularly to Bioactive 2,6-Diaminopurine and Guanosine 5'-Triphosphate Forms” (J Med Chem, 2015).

What was measured:
[1] = Drug metabolism in human primary hepatocytes assessed as 2'-C-Me-DAPN-TP level at 50 uM incubated for 4 hrs at 37 degC by LC-MS/MS method; format: ADME, cell-based, Hepatocyte
How it was run: (§1)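 Huh-7 cells (after attachment) or freshly plated primary human hepatocytes (after overnight acclimatation), 1 × 10⁶ cells/well, exposed to 50 μM compound for 4 h at 37 °C. Cells washed twice with ice-cold PBS and extracted overnight at −20 °C in 70% methanol containing 20 nM ddATP. Mono-, di- and triphosphates quantified by LC–MS/MS as pmol/10⁶ cells; three replicates.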

[2] = Drug metabolism in human HuH7 cells assessed as 2'-C-Me-DAPN-TP level per million cells at 50 uM incubated for 4 hrs at 37 degC by LC-MS/MS method relative to DAPN; format: ADME, cell-based; conditions: huh-7, 4 h; how it was run: as §1
Hepatitis C virus [3] = assay: Antiviral activity against HCV genotype 4a chimera with HCV genotype 1b Con1 backbone containing HCV genotype 4a NS5B gene infected in human HuH7 cells assessed as reduction in replicon RNA levels incubated for 5 days by RT-PCR assay; format: functional, cell-based, Hepacivirus hominis; conditions: Huh-7, 120 h
How it was run: (§2)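 Huh-7 clone B cells carrying HCV replicon RNA, seeded at 3000 cells/well; compounds added in dose response in triplicate right after seeding. Incubated 5 days at 37 °C, 5% CO₂. Total RNA extracted; replicon RNA and rRNA internal control co-amplified by one-step multiplex real-time RT-PCR. Antiviral effect taken as ΔCt versus no-drug control; cytotoxicity read from rRNA reduction.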

Hepatitis C virus [4] = assay: Antiviral activity against HCV genotype 1b containing NS3 R155K mutant infected in human HuH7 cells assessed as reduction in replicon RNA levels incubated for 5 days by RT-PCR assay; format: functional, cell-based, Hepacivirus hominis; conditions: Huh-7, 120 h; how it was run: as §2
HepG2 [5] = assay: Mitochondrial toxicity in human HepG2 cells assessed as induction of lactic acid levels at 10 uM incubated for 14 days; format: cell-based; conditions: hepg2, 336 h
How it was run: (§3)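 After 14 days of HepG2 exposure to compound (same culture regimen as the mtDNA assay), lactic acid in culture supernatant quantified with a D-/L-lactic acid kit by absorbance. Results expressed as % lactic acid over % nuclear DNA (β-actin control); mean of triplicates from a single plate.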

HepG2 [6] = assay: Mitochondrial toxicity in human HepG2 cells assessed as induction of lactic acid levels at 1 uM incubated for 14 days; format: cell-based; conditions: hepg2, 336 h; how it was run: as §3
[7] = Toxicity in human PC3 cells assessed as effect on GAPDH levels at 100 uM; format: cell-based; conditions: pc-3, 100 µM
Hepatitis C virus [8] = assay: Antiviral activity against HCV genotype 1b infected in human HuH7 cells assessed as reduction in replicon RNA levels incubated for 5 days by RT-PCR assay; format: functional, cell-based, Hepacivirus hominis; conditions: Huh-7, 120 h; how it was run: as §2
Vero = assay: Cytotoxicity against African green monkey Vero cells assessed as reduction in cell viability incubated for 5 days by Cell-titer 96 aqueous one solution cell proliferation assay; format: cell-based; conditions: chlorocebus sabaeus, vero, 120 h
[9] = Drug metabolism in human HuH7 cells assessed as 2'-C-Me-DAPN-TP level per million cells at 50 uM incubated for 4 hrs at 37 degC by LC-MS/MS method; format: ADME, cell-based; conditions: huh-7, 4 h; how it was run: as §1
Hepatitis C virus [10] = assay: Antiviral activity against HCV genotype 5a chimera with HCV genotype 1b Con1 backbone containing HCV genotype 5a NS5B gene infected in human HuH7 cells assessed as reduction in replicon RNA levels incubated for 5 days by RT-PCR assay; format: functional, cell-based, Hepacivirus hominis; conditions: Huh-7, 120 h; how it was run: as §2
Hepatitis C virus [11] = assay: Antiviral activity against HCV genotype 3a chimera with HCV genotype 1b Con1 backbone containing HCV genotype 3a NS5B gene infected in human HuH7 cells assessed as reduction in replicon RNA levels incubated for 5 days by RT-PCR assay; format: functional, cell-based, Hepacivirus hominis; conditions: Huh-7, 120 h; how it was run: as §2
Hepatitis C virus [12] = assay: Antiviral activity against HCV genotype 1b containing NS5B C445F mutant infected in human HuH7 cells assessed as reduction in replicon RNA levels incubated for 5 days by RT-PCR assay; format: functional, cell-based, Hepacivirus hominis; conditions: Huh-7, 120 h; how it was run: as §2
HepG2 [13] = assay: Mitochondrial toxicity in human HepG2 cells assessed as effect on nuclear beta-actin DNA level incubated for 14 days by real-time PCR method; format: cell-based; conditions: hepg2, 336 h
How it was run: (§4)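 HepG2 cells in DMEM with 4.5 g/L glucose and 10% heat-inactivated FBS, seeded at 5000 cells/well on collagen; compounds added 1 day later at final 1–50 μM. Medium and compound renewed every 3–4 days for 14 days; duplicates in two independent experiments. COXII mtDNA and nuclear β-actin DNA measured by real-time PCR, normalised to untreated control; IC₅₀ calculated.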

Hepatitis C virus [14] = assay: Antiviral activity against HCV genotype 1b containing NS5B M414I mutant infected in human HuH7 cells assessed as reduction in replicon RNA levels incubated for 5 days by RT-PCR assay; format: functional, cell-based, Hepacivirus hominis; conditions: Huh-7, 120 h; how it was run: as §2
Hepatitis C virus [15] = assay: Antiviral activity against HCV infected in human HuH7 cells assessed as reduction in replicon RNA levels incubated for 5 days by RT-PCR assay; format: functional, organism-based, Hepacivirus hominis; conditions: Huh-7, 120 h; how it was run: as §2
[16] = Toxicity in human PC3 cells assessed as effect on thymidine uptake at 100 uM; format: cell-based; conditions: pc-3, 100 µM
Hepatitis C virus [17] = assay: Antiviral activity against HCV genotype 1b containing NS5B C316Y mutant infected in human HuH7 cells assessed as reduction in replicon RNA levels incubated for 5 days by RT-PCR assay; format: functional, cell-based, Hepacivirus hominis; conditions: Huh-7, 120 h; how it was run: as §2
HepG2 [18] = assay: Mitochondrial toxicity in human HepG2 cells assessed as induction of lactic acid levels at 50 uM incubated for 14 days; format: cell-based; conditions: hepg2, 336 h; how it was run: as §3
Hepatitis C virus [19] = assay: Antiviral activity against HCV genotype 1b containing NS5B S282T mutant infected in human HuH7 cells assessed as reduction in replicon RNA levels incubated for 5 days by RT-PCR assay; format: functional, cell-based, Hepacivirus hominis; conditions: Huh-7, 120 h; how it was run: as §2
Hepatitis C virus [20] = assay: Antiviral activity against HCV genotype 2a infected in human HuH7 cells assessed as reduction in replicon RNA levels incubated for 5 days by RT-PCR assay; format: functional, cell-based, Hepacivirus hominis; conditions: Huh-7, 120 h; how it was run: as §2
Hepatitis C virus [21] = assay: Antiviral activity against HCV genotype 1a infected in human HuH7 cells assessed as reduction in replicon RNA levels incubated for 5 days by RT-PCR assay; format: functional, cell-based, Hepacivirus hominis; conditions: subtype 1a, Huh-7, 120 h; how it was run: as §2
Hepatitis C virus [22] = assay: Antiviral activity against HCV genotype 2b chimera with HCV genotype 1b Con1 backbone containing HCV genotype 2b NS5B gene infected in human HuH7 cells assessed as reduction in replicon RNA levels incubated for 5 days by RT-PCR assay; format: functional, cell-based, Hepacivirus hominis; conditions: Huh-7, 120 h; how it was run: as §2
Hepatitis C virus [23] = assay: Antiviral activity against HCV genotype 1b containing NS5A Y93H mutant infected in human HuH7 cells assessed as reduction in replicon RNA levels incubated for 5 days by RT-PCR assay; format: functional, cell-based, Hepacivirus hominis; conditions: Huh-7, 120 h; how it was run: as §2
Hepatitis C virus [24] = assay: Antiviral activity against HCV genotype 1b containing NS5B P495A mutant infected in human HuH7 cells assessed as reduction in replicon RNA levels incubated for 5 days by RT-PCR assay; format: functional, cell-based, Hepacivirus hominis; conditions: Huh-7, 120 h; how it was run: as §2
HepG2 [25] = assay: Mitochondrial toxicity in human HepG2 cells assessed as effect on mitochondrial cytochrome c oxidase subunit 2 DNA level incubated for 14 days by real-time PCR method; format: cell-based; conditions: hepg2, 336 h; how it was run: as §4

## CCOC(=O)CCc1ccccc1O[P@@](=O)(N[C@@H](C)C(=O)OCC)OC[C@H]1O[C@@H](n2cnc3c(N)nc(N)nc32)[C@](C)(O)[C@H]1O
[1]
  fold change (FC): 7
[2]
  fold change (FC): 13
Hepatitis C virus [3]
  EC50: 390 nM
  EC90: 890 nM
Hepatitis C virus [4]
  EC50: 320 nM
  EC90: 1300 nM
HepG2 [5]
  Activity: 120%
HepG2 [6]
  Activity: 150%
[7]
  Activity: Non-toxic
Hepatitis C virus [8]
  EC50: 260 nM
  EC90: 390 nM
Vero
  CC50: > 100000 nM
[9]
  Drug metabolism: 9.9 pmol
Hepatitis C virus [10]
  EC50: 320 nM
  EC90: 640 nM
Hepatitis C virus [11]
  EC50: 230 nM
  EC90: 390 nM
Hepatitis C virus [12]
  EC50: 120 nM
  EC90: 250 nM
HepG2 [13]
  CC50: > 50000 nM
Hepatitis C virus [14]
  EC50: 280 nM
  EC90: 1100 nM
Hepatitis C virus [15]
  EC50: 200 nM
  EC90: 700 nM
[16]
  Activity: Non-toxic
Hepatitis C virus [17]
  EC50: 270 nM
  EC90: 770 nM
HepG2 [18]
  Activity: 110%
Hepatitis C virus [19]
  EC50: 100 nM
  EC90: 230 nM
Hepatitis C virus [20]
  EC50: 260 nM
  EC90: 700 nM
Hepatitis C virus [21]
  EC50: 350 nM
  EC90: 740 nM
Hepatitis C virus [22]
  EC50: 290 nM
  EC90: 420 nM
Hepatitis C virus [23]
  EC50: 300 nM
  EC90: 3000 nM
Hepatitis C virus [24]
  EC50: 80 nM
  EC90: 140 nM
HepG2 [25]
  CC50: > 50000 nM
